Results from ChEMBL document CHEMBL2321690, “New betulinic acid derivatives for bevirimat-resistant human immunodeficiency virus type-1” (J Med Chem, 2013).
Activity calls are given as the source filed them. No cut-off for these calls is given here.

Assays:
[1] = tested on: Human immunodeficiency virus 1; test: Antiviral activity against 0.001 MOI bevirimat-resistant Human immunodeficiency virus 1 NL4-3 harboring gag V370A mutant infected in human MT4 cells assessed as inhibition of viral replication measured 4 days post infection by ELISA; type: functional, organism-based; conditions: Human immunodeficiency virus 1, NL4-3, MT4, 96 h
How it was run: (§1)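 Mutations introduced into pNL4-3 by site-directed mutagenesis. MT4 cells infected with wild-type NL4-3 or resistant variant at 0.001 TCID50/cell in presence of graded compound concentrations. Supernatant p24 measured by ELISA on day 4 post-infection. IC50 is the concentration reducing p24 by 50%, reported as mean ± SD with the number of tests given per value.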

MT4 = test: Cytotoxicity against human MT4 cells for 4 days; type: cell-based; conditions: mt4, 96 h
How it was run: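 MT4 cells cultured with various compound concentrations for 4 days. Viability read by a CytoTox-Glo luminescent cytotoxicity assay. CC50 is the concentration reducing viable cells by 50%.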

[2] = tested on: Human immunodeficiency virus 1; test: Antiviral activity against 0.001 MOI wild type Human immunodeficiency virus 1 NL4-3 infected in human MT4 cells assessed as inhibition of viral replication measured 4 days post infection by ELISA; type: functional, organism-based; conditions: Human immunodeficiency virus 1, NL4-3, MT4, 96 h; how it was run: as §1
[3] = (§2) Inhibition of wild type Human immunodeficiency virus 1 NL4-3 envelope glycoprotein gp160-mediated cell-cell fusion between virus-infected monkey COS cells to human TZM-bl cells after 24 hrs by luciferase reporter gene assay; type: cell-based; conditions: Human immunodeficiency virus 1, NL4-3, COS
How it was run: (§3)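 COS cells (1 × 10^6 cells/mL) electroporated (950 µF, 150 V) with vector expressing NL4-3 Env and tat, then cultured one day. Mixed with TZM-bl cells with inhibitor over a 1–10000 nM range. Luciferase (RLU) in fused cells read 24 h after mixing, expressed as % of no-compound fusion. Points are mean ± SD of three tests.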

[4] = tested on: Human immunodeficiency virus 1; test: Antiviral activity against bevirimat-resistant Human immunodeficiency virus 1 NL4-3 harboring gag V370A mutant infected in human 293T cells assessed as inhibition of CA-SP1 cleavage measured 2 days post infection by Western blotting analysis; type: functional, organism-based
How it was run: (§4)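 Provirus plasmids (pNL4-3/V370A, pNL4-3/V362I, with pNL4-3 alongside) transfected into 293T cells, and virus produced in presence of compound. Supernatant virus harvested two days after transfection. Western blot with anti-p24 monoclonal antibody (183-H12-5C) to detect accumulation of CA-SP1 (p25), indicating inhibited CA-SP1 cleavage.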

[5] = tested on: Human immunodeficiency virus 1; test: Antiviral activity against 0.001 MOI bevirimat-resistant Human immunodeficiency virus 1 NL4-3 harboring gag T371 deletion mutant infected in human MT4 cells assessed as inhibition of viral replication measured 4 days post infection by ELISA; type: functional, organism-based; conditions: Human immunodeficiency virus 1, NL4-3, MT4, 96 h; how it was run: as §1
[6] = tested on: Human immunodeficiency virus 1; test: Potency index, ratio of bevirimat IC50 to compound IC50 for 0.001 MOI bevirimat-resistant Human immunodeficiency virus 1 NL4-3 harboring gag V370A mutant infected in human MT4 cells; type: functional
[7] = tested on: Human immunodeficiency virus 1; test: Antiviral activity against 0.001 MOI bevirimat-resistant Human immunodeficiency virus 1 NL4-3 harboring gag V370 deletion mutant infected in human MT4 cells assessed as inhibition of viral replication measured 4 days post infection by ELISA; type: functional, organism-based; conditions: Human immunodeficiency virus 1, NL4-3, MT4, 96 h; how it was run: as §1
[8] = tested on: Human immunodeficiency virus 1; test: Antiviral activity against 0.001 MOI bevirimat-resistant Human immunodeficiency virus 1 NL4-3 harboring gag V362I mutant infected in human MT4 cells assessed as inhibition of viral replication measured 4 days post infection by ELISA; type: functional, organism-based; conditions: Human immunodeficiency virus 1, NL4-3, MT4, 96 h; how it was run: as §1
COS = test: as §2; type: cell-based; how it was run: as §3
[9] = tested on: Human immunodeficiency virus 1; test: Antiviral activity against bevirimat-resistant Human immunodeficiency virus 1 NL4-3 harboring gag V362I mutant infected in human 293T cells assessed as inhibition of CA-SP1 cleavage measured 2 days post infection by Western blotting analysis; type: functional, organism-based; how it was run: as §4
[10] = tested on: Human immunodeficiency virus 1; test: Antiviral activity against wild type Human immunodeficiency virus 1 NL4-3 infected in human 293T cells assessed as inhibition of CA-SP1 cleavage measured 2 days post infection by Western blotting analysis; type: functional, organism-based
How it was run: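 293T cells transfected with pNL4-3 proviral plasmid and cultured with compounds. Culture supernatant collected 2 days after transfection. Western blot with anti-p24 monoclonal antibody (hybridoma 183-H12-5C) detected CA-SP1 (p25) accumulation, taken as the measure of blocked CA-SP1 cleavage.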

Compound | IC50 [1] | CC50 (MT4) | IC50 [2] | further results
C=C(C)[C@@H]1CC[C@]2(C(=O)NCCCCCCCCNC(=O)[C@@H]3CCCN3C(=O)OC(C)(C)C)CC[C@]3(C)[C@H](CC[C@@H]4[C@@]5(C)CC[C@H](OC(=O)CC(C)(C)C(=O)O)C(C)(C)[C@@H]5CC[C@]43C)[C@@H]12 | 950 nM | > 10000 nM | 40 nM | 
C=C(C)[C@@H]1CC[C@]2(C(=O)NCCCCCCCCC(=O)NCC(=O)OC)CC[C@]3(C)[C@H](CC[C@@H]4[C@@]5(C)CC[C@H](OC(=O)CC(C)(C)C(=O)O)C(C)(C)[C@@H]5CC[C@]43C)[C@@H]12 | 1510 nM | > 10000 nM | 10 nM | 
C=C(C)[C@@H]1CC[C@]2(C(=O)NCCCCCCCCNC(=O)[C@H](CCC#N)NC(=O)OC(C)(C)C)CC[C@]3(C)[C@H](CC[C@@H]4[C@@]5(C)CC[C@H](OC(=O)CC(C)(C)C(=O)O)C(C)(C)[C@@H]5CC[C@]43C)[C@@H]12 | 330 nM | > 10000 nM | 30 nM | 
C=C(C)[C@@H]1CC[C@]2(C(=O)NCCCCCCCNC(C)=O)CC[C@]3(C)[C@H](CC[C@@H]4[C@@]5(C)CC[C@H](O)C(C)(C)[C@@H]5CC[C@]43C)[C@@H]12 |  |  |  | IC50 [3]: 42 nM
C=C(C)[C@@H]1CC[C@]2(C(=O)NCCCCCCCCCC(=O)N[C@@H](CCC(N)=O)C(=O)OC)CC[C@]3(C)[C@H](CC[C@@H]4[C@@]5(C)CC[C@H](OC(=O)CC(C)(C)C(=O)O)C(C)(C)[C@@H]5CC[C@]43C)[C@@H]12 | 700 nM | > 10000 nM | 100 nM | 
C=C(C)[C@@H]1CC[C@]2(C(=O)NCCCCCCCCC(=O)N[C@H](C(=O)OC)C(C)C)CC[C@]3(C)[C@H](CC[C@@H]4[C@@]5(C)CC[C@H](OC(=O)CC(C)(C)C(=O)O)C(C)(C)[C@@H]5CC[C@]43C)[C@@H]12 | 1240 nM | > 10000 nM | 10 nM | 
C=C(C)[C@@H]1CC[C@]2(C(=O)NCCCCCCCCC(=O)N[C@@H](CCC(N)=O)C(=O)OC)CC[C@]3(C)[C@H](CC[C@@H]4[C@@]5(C)CC[C@H](OC(=O)CC(C)(C)C(=O)O)C(C)(C)[C@@H]5CC[C@]43C)[C@@H]12 | 160 nM | > 10000 nM | 9 nM | inhibition [4]: Active; IC50 [5]: 67 nM; Ratio IC50 [6]: 20; IC50 [7]: 320 nM; IC50 [8]: 16 nM; inhibition (COS): inactive; inhibition [9]: Active
C=C(C)[C@@H]1CC[C@]2(C(=O)NCCCCCCCCNC(=O)[C@H](C)NC(=O)OC(C)(C)C)CC[C@]3(C)[C@H](CC[C@@H]4[C@@]5(C)CC[C@H](OC(=O)CC(C)(C)C(=O)O)C(C)(C)[C@@H]5CC[C@]43C)[C@@H]12 | 920 nM | > 10000 nM | 20 nM | 
C=C(C)[C@@H]1CC[C@]2(C(=O)NCCCCCCCCC(=O)N3CCC[C@H]3C(=O)OC)CC[C@]3(C)[C@H](CC[C@@H]4[C@@]5(C)CC[C@H](OC(=O)CC(C)(C)C(=O)O)C(C)(C)[C@@H]5CC[C@]43C)[C@@H]12 | 880 nM | > 10000 nM | 100 nM | 
C=C(C)[C@@H]1CC[C@]2(C(=O)NCCCCCCCCCNC(=O)[C@H](CCC(N)=O)NC(=O)OC(C)(C)C)CC[C@]3(C)[C@H](CC[C@@H]4[C@@]5(C)CC[C@H](OC(=O)CC(C)(C)C(=O)O)C(C)(C)[C@@H]5CC[C@]43C)[C@@H]12 | 1200 nM | > 10000 nM | 20 nM | 
C=C(C)[C@@H]1CC[C@]2(C(=O)NCCCCCCCCC(=O)N(C)CC#N)CC[C@]3(C)[C@H](CC[C@@H]4[C@@]5(C)CC[C@H](OC(=O)CC(C)(C)C(=O)O)C(C)(C)[C@@H]5CC[C@]43C)[C@@H]12 | 2080 nM | > 10000 nM | 40 nM | 
C=C(C)[C@@H]1CC[C@]2(C(=O)N3CCN(CCCCC(=O)O)CC3)CC[C@]3(C)[C@H](CC[C@@H]4[C@@]5(C)CC[C@H](OC(=O)CC(C)(C)C(=O)O)C(C)(C)[C@@H]5CC[C@]43C)[C@@H]12 | > 3300 nM | > 10000 nM | 6 nM | 
C=C(C)[C@@H]1CC[C@]2(C(=O)NCCCCCCCCC(=O)N[C@@H](CCC(N)=O)C(=O)OCc3ccccc3)CC[C@]3(C)[C@H](CC[C@@H]4[C@@]5(C)CC[C@H](OC(=O)CC(C)(C)C(=O)O)C(C)(C)[C@@H]5CC[C@]43C)[C@@H]12 | 2540 nM | > 10000 nM | 40 nM | 
C=C(C)[C@@H]1CC[C@]2(C(=O)NCCCCCCCCC(=O)NCC#N)CC[C@]3(C)[C@H](CC[C@@H]4[C@@]5(C)CC[C@H](OC(=O)CC(C)(C)C(=O)O)C(C)(C)[C@@H]5CC[C@]43C)[C@@H]12 | 460 nM | 6490 nM | 30 nM | 
C=C(C)[C@@H]1CC[C@]2(C(=O)O)CC[C@]3(C)[C@H](CC[C@@H]4[C@@]5(C)CC[C@H](OC(=O)CC(C)(C)C(=O)O)C(C)(C)[C@@H]5CC[C@]43C)[C@@H]12 [BEVIRIMAT] | > 5000 nM | > 10000 nM | 76 nM | inhibition [4]: inactive; IC50 [5]: > 6800 nM; IC50 [7]: > 6800 nM; IC50 [8]: > 6800 nM; inhibition [10]: Active; inhibition (COS): inactive
C=C(C)[C@@H]1CC[C@]2(C(=O)NCCCCCCCCC(=O)N[C@@H](C)C(=O)OC)CC[C@]3(C)[C@H](CC[C@@H]4[C@@]5(C)CC[C@H](OC(=O)CC(C)(C)C(=O)O)C(C)(C)[C@@H]5CC[C@]43C)[C@@H]12 | 420 nM | > 10000 nM | 10 nM | 
C=C(C)[C@@H]1CC[C@]2(C(=O)NCCCCCCCCC(=O)N[C@@H](CCC(=O)OC)C(=O)OC)CC[C@]3(C)[C@H](CC[C@@H]4[C@@]5(C)CC[C@H](OC(=O)CC(C)(C)C(=O)O)C(C)(C)[C@@H]5CC[C@]43C)[C@@H]12 | 2160 nM | > 10000 nM | 180 nM | 
C=C(C)[C@@H]1CC[C@]2(C(=O)NCCCCCCCCNC(=O)[C@@H](NC(=O)OC(C)(C)C)C(C)C)CC[C@]3(C)[C@H](CC[C@@H]4[C@@]5(C)CC[C@H](OC(=O)CC(C)(C)C(=O)O)C(C)(C)[C@@H]5CC[C@]43C)[C@@H]12 | 330 nM | > 10000 nM | 150 nM | 
C=C(C)[C@@H]1CC[C@]2(C(=O)NCCCCCCCCC(=O)N[C@H](C(=O)OC)[C@@H](C)CC)CC[C@]3(C)[C@H](CC[C@@H]4[C@@]5(C)CC[C@H](OC(=O)CC(C)(C)C(=O)O)C(C)(C)[C@@H]5CC[C@]43C)[C@@H]12 | 2780 nM | > 10000 nM | 40 nM | 
